# Measurements pooled from the literature.
# Target: Cyclin-dependent kinase 18 (CDK18, Homo sapiens, UniProt Q07002)
Structure (SMILES),assay,conditions,remaining binding
O=C(NCCCN1CCOCC1)c1ccc(Nc2ncc(Cl)c(-c3ccc(Cl)s3)n2)cc1,"binding, competition with immobilised ligand",1 µM,70%
C[C@@H]1CCN(c2nccc(-c3cnn4ncccc34)n2)C1,binding,1 µM,100%
O=C(NCCCN1CCOCC1)c1ccc(Nc2nccc(-c3cc4ccccc4s3)n2)cc1,"binding, competition with immobilised ligand",1 µM,99%
CNC(=O)[C@@H]1CC[C@@H](n2c(-c3ccc4cnccc4c3)nc3ccc(C(=O)NCc4cccc(C(N)=O)c4)cc32)C1,"binding, competition with immobilised ligand",1 µM,100%
CN(C)c1nccc(-c2cnc3ncccn23)n1,binding,1 µM,100%
C[C@@H](c1ccc(-n2cnc3c(N)ncnc32)cc1)N1CCc2nn(C)c(Cc3ccccc3)c2C1=O,"binding, competition with immobilised ligand",0.1 µM,100%
CC1=C(C#N)[C@@H](c2ccc3[nH]nc(C)c3c2)C(C#N)=C(c2ccc(Cl)cc2)N1,"cell-free assay, competition with immobilised ligand",1 µM,100%
FC(F)(F)Oc1cccc(-c2cnc3ccc(-c4ccncc4)nn23)c1,"cell-free assay, competition with immobilised ligand",5 µM,46%
N[C@@H]1CCN(c2nccc(-c3cnn4ncccc34)n2)C1,binding,1 µM,100%
Cc1cnc(Nc2ccc(C(=O)N3CCC(N4CCCC4)CC3)cc2)nc1-c1cc2ccccc2s1,"binding, competition with immobilised ligand",1 µM,100%
COc1ccnn2ncc(-c3ccnc(N(C)C)n3)c12,binding,1 µM,100%
NS(=O)(=O)c1cc(NC(=O)C2(c3ccccc3Cl)CC2)ccc1Oc1cccc(Cl)c1,"cell-free assay, competition with immobilised ligand",1 µM,69%
CN(C)c1nccc(-c2cnn3ncccc23)n1,binding,1 µM,89%
NS(=O)(=O)c1cc(NC(=O)Cc2ccccc2)ccc1Oc1cccc(Cl)c1,"cell-free assay, competition with immobilised ligand",1 µM,100%
COc1cnc(Nc2cccc(S(N)(=O)=O)c2)nc1N1CCN(c2ccccc2)CC1,"binding, competition with immobilised ligand",1 µM,98%
CNC(=O)Nc1ccc2c(c1)[C@@]1(CC2)OC(=O)N(CC(=O)N(Cc2ccc(F)cc2)[C@@H](C)C(F)(F)F)C1=O,"cell-free assay, competition with immobilised ligand",1 µM,100%
CN1CCN(c2ccc(Nc3nccc(-c4ccccc4)n3)cc2C(F)(F)F)CC1,binding,10 µM,23%
O=C1CCc2cc(Nc3cc(OC4CCOCC4)c([N+](=O)[O-])cc3Cl)ccc2N1,"cell-free assay, competition with immobilised ligand",1 µM,100%
O=C(NCC1CCOCC1)c1n[nH]cc1NC(=O)c1c(F)cccc1F,"binding, competition with immobilised ligand",1 µM,86%
CCC(=N\O)/C(C)=C/c1ccc(F)cc1,"cell-free assay, competition with immobilised ligand",1 µM,89%
CN(CCCC(F)(F)F)c1nccc(-c2cnn3ncccc23)n1,binding,1 µM,52%
O=C(Nc1ccc(Oc2ccc(F)cc2)cc1)N1CCc2ncccc2[C@H]1c1ccc(F)cc1,"cell-free assay, competition with immobilised ligand",1 µM,98%
CCN1CCN(Cc2ccc(C(=O)Nc3ccc(C)c(Oc4ccc5c(c4)CC(=O)N5)c3)cc2C(F)(F)F)CC1,"binding, competition with immobilised ligand",1 µM,100%
